Data from ChEMBL document CHEMBL2216753, “Novel 1,4-benzoxazine and 1,4-benzodioxine inhibitors of angiogenesis” (Eur J Med Chem, 2012).
Calls of active or inactive are those of the source. The calls are words filed in the database; no cut-off is given here.

Columns and labels:
[1] = Cytotoxicity against human HMEC1 cells at 100 uM after 3 days by coulter counter method; format: cell-based; conditions: hmec-1, 72 h
In short: (§1)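 Cells seeded at 10,000 cells per cm2; after 16 h, fresh medium with test compound added. Cells trypsinized and counted with a Coulter counter on day 4 (BAEC, HeLa, MCF-7) or day 7 (HMEC-1). Cytotoxicity (cell death) was judged after 3 days in culture. HMEC-1 grown in EGM-2 with supplements and growth factors.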

[2] = Cytotoxicity against bovine BAEC cells at 100 uM after 3 days by coulter counter method; format: cell-based, Bos taurus; conditions: cattle, 72 h; in short: as §1
[3] = test system: HeLa; test: Cytotoxicity against human HeLa cells at 100 uM after 3 days by coulter counter method; format: cell-based; conditions: 72 h; in short: as §1
[4] = test system: MCF7; test: Cytotoxicity against human MCF7 cells at 100 uM after 3 days by coulter counter method; format: cell-based; conditions: mcf7, 72 h; in short: as §1
[5] = Cytotoxicity against human HMEC1 cells at 30 uM after 3 days by coulter counter method; format: cell-based; conditions: hmec-1, 72 h; in short: as §1
[6] = Cytotoxicity against bovine BAEC cells at 30 uM after 3 days by coulter counter method; format: cell-based, Bos taurus; conditions: cattle, 72 h; in short: as §1
[7] = test system: HeLa; test: Cytotoxicity against human HeLa cells at 30 uM after 3 days by coulter counter method; format: cell-based; conditions: 72 h; in short: as §1
[8] = test system: MCF7; test: Cytotoxicity against human MCF7 cells at 30 uM after 3 days by coulter counter method; format: cell-based; conditions: mcf7, 72 h; in short: as §1
[9] = test system: MAEC; test: Antimigratory activity against mouse MAEC cell migration after 5 hrs by wound closure assay; format: functional, cell-based
In short: (§2)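 Confluent MAEC monolayers wounded with a 1.0-mm wide micropipette tip, then incubated in fresh medium with test compound. Wounds photographed after 5 h and width calculated from digital images. Mean ± SD of 2–4 independent experiments; Student t test, p < 0.05 significant.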

[10] = test system: MAEC; test: Antimigratory activity against mouse MAEC cell migration at 30 uM after 5 hrs by wound closure assay; format: functional; in short: as §2
[11] = Antimigratory activity against mouse MAEC cell migration at 10 uM after 5 hrs by wound closure assay; format: functional; in short: as §2
[12] = test system: HMEC-1; test: Antiangiogenic activity in human HMEC1 cells assessed as inhibition of tube formation after 4 to 6 hrs by matrigel assay; format: functional, cell-based
In short: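 HMEC-1 (60,000 cells) seeded on matrigel (10 mg/mL) after 30 min gelling at 37 °C, in DMEM containing test compound; after 4–6 h cells photographed and tubes scored 0 (none) to 3 (maximal, like untreated control). Mean ± SD of 2–4 independent experiments; Student t test, p < 0.05 significant.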

[13] = organism: Gallus gallus; test: Antiangiogenic activity in chicken embryo chorioallantoic membrane model at 250 nmol/disc after 3 days; format: functional, tissue-based
[14] = Antiproliferative activity against human HMEC1 cells after 7 days by coulter counter method; format: functional, cell-based; conditions: HMEC-1, 168 h
[15] = test system: HeLa; test: Antiproliferative activity against human HeLa cells after 4 days by coulter counter method; format: functional, cell-based; conditions: 96 h
[16] = Antiproliferative activity against bovine BAEC cells after 4 days by coulter counter method; format: functional, cell-based; conditions: Bos taurus, 96 h
[17] = test system: MCF7; test: Antiproliferative activity against human MCF7 cells after 4 days by coulter counter method; format: functional, cell-based; conditions: MCF7, 96 h

Row | SMILES | Activity [1] | Activity [2] | Activity [3] | Activity [4] | inhibition [13] | IC50 [14] | IC50 [15] | IC50 [16] | IC50 [17] | other results
1 | CCOC(=O)C(=O)N(Cc1ccc(F)c(F)c1)c1ccc2c(c1)OC(C)(COc1ccc(C(=N)N)cc1)CN2C (stereo unspecified) | Toxic | Toxic | Toxic | Toxic | Active | 6.7 µM | 11 µM | 4.9 µM | 5.8 µM | Activity [5]: Non-toxic; Activity [6]: Non-toxic; Activity [7]: Non-toxic; Activity [8]: Non-toxic; inhibition [9]: Dose-dependent effect; inhibition [10]: Active; inhibition at 10 µM [11]: 50%; inhibition [12]: Dose-dependent effect
2 | CCOC(=O)CN(Cc1ccc(F)cc1)c1ccc2c(c1)OC(C)(COc1ccc(C#N)cc1)CN2C (stereo unspecified) | Toxic | Toxic | Toxic | Toxic | – | > 100 µM | > 100 µM | 50 µM | > 100 µM | –
3 | CCOC(=O)CN(Cc1cc(F)cc(F)c1)c1ccc2c(c1)OC(C)(COc1ccc(C#N)cc1)CN2C (stereo unspecified) | Toxic | Toxic | Toxic | Toxic | – | 49 µM | > 100 µM | 25 µM | 54 µM | –
4 | CN1CC(C)(COc2ccc(C(=N)N)cc2)Oc2cc(N(Cc3ccc(F)c(F)c3)C(=O)C(=O)O)ccc21 (stereo unspecified) | – | – | – | – | inactive | – | – | – | – | –
5 | CCOC(=O)C(=O)N(Cc1cccc(F)c1)c1ccc2c(c1)OC(C)(COc1ccc(C(=N)N)cc1)CN2C (stereo unspecified) | Toxic | Toxic | Toxic | Toxic | Active | 7.9 µM | 7.7 µM | 6.5 µM | 3.8 µM | Activity [5]: Non-toxic; Activity [6]: Non-toxic; Activity [7]: Non-toxic; Activity [8]: Non-toxic; inhibition [9]: Dose-dependent effect; inhibition [10]: Active; inhibition at 10 µM [11]: 50%; inhibition [12]: Dose-dependent effect
6 | CN1CC(C)(CO)Oc2cc(N(Cc3ccccc3)C(=O)C(=O)O)ccc21 (stereo unspecified) | – | – | – | – | – | – | > 100 µM | > 100 µM | – | –
7 | CN1CC(C)(COc2ccc(C(=N)N)cc2)Oc2cc(N(CC(=O)O)Cc3ccc(F)c(F)c3)ccc21 (stereo unspecified) | – | – | – | – | inactive | – | – | – | – | –
8 | CCOC(=O)C(=O)N(Cc1cc(F)cc(F)c1)c1ccc2c(c1)N(C)CC(C)(COc1ccc(C(=N)N)cc1)O2 (stereo unspecified) | Toxic | Toxic | Toxic | Toxic | Active | 7.8 µM | 6.9 µM | 11 µM | 5.2 µM | Activity [5]: Non-toxic; Activity [6]: Non-toxic; Activity [7]: Non-toxic; Activity [8]: Non-toxic; inhibition [9]: Dose-dependent effect; inhibition [10]: Active; inhibition at 10 µM [11]: 50%; inhibition [12]: Dose-dependent effect
9 | CCOC(=O)C(=O)N(Cc1ccc(F)c(F)c1)c1ccc2c(c1)N(C)CC(C)(COc1ccc(C(=N)N)cc1)O2 (stereo unspecified) | Toxic | Toxic | Toxic | Toxic | Active | 8.3 µM | 14 µM | 7.4 µM | 6.3 µM | Activity [5]: Non-toxic; Activity [6]: Non-toxic; Activity [7]: Non-toxic; Activity [8]: Non-toxic; inhibition [9]: Dose-dependent effect; inhibition [10]: Active; inhibition at 10 µM [11]: 50%; inhibition [12]: Dose-dependent effect
10 | CCOC(=O)C(=O)N(Cc1cccc(F)c1)c1ccc2c(c1)N(C)CC(C)(COc1ccc(C(=N)N)cc1)O2 (stereo unspecified) | – | – | – | – | Active | – | – | – | – | inhibition [9]: Dose-dependent effect; inhibition [10]: Active; inhibition [12]: Dose-dependent effect
11 | CN1CC(C)(COc2ccc(C(=N)N)cc2)Oc2ccc(N(Cc3ccc(F)c(F)c3)C(=O)C(=O)O)cc21 (stereo unspecified) | – | – | – | – | inactive | – | – | – | – | –
12 | CCOC(=O)CN(Cc1cc(F)cc(F)c1)c1ccc2c(c1)N(C)CC(C)(COc1ccc(C#N)cc1)O2 (stereo unspecified) | Toxic | Toxic | Toxic | Toxic | – | > 100 µM | > 100 µM | > 100 µM | > 100 µM | –
13 | CN1CC(C)(COc2ccc(C(=N)N)cc2)Oc2ccc(N(CC(=O)O)Cc3ccc(F)c(F)c3)cc21 (stereo unspecified) | – | – | – | – | inactive | – | – | – | – | –
14 | CN1CC(C)(COc2ccc(C(=N)N)cc2)Oc2ccc(N(Cc3ccc(F)cc3)C(=O)C(=O)O)cc21 (stereo unspecified) | – | – | – | – | inactive | – | – | – | – | –
15 | CCOC(=O)C(=O)N(Cc1ccc(F)cc1)c1ccc2c(c1)OC(C)(COc1ccc(C(=N)N)cc1)CN2C (stereo unspecified) | Toxic | Toxic | Toxic | Toxic | Active | 7.6 µM | 14 µM | 6.9 µM | 6.3 µM | Activity [5]: Non-toxic; Activity [6]: Non-toxic; Activity [7]: Non-toxic; Activity [8]: Non-toxic; inhibition [9]: Dose-dependent effect; inhibition [10]: Active; inhibition at 10 µM [11]: 50%; inhibition [12]: Dose-dependent effect
16 | CCOC(=O)CN(Cc1cccc(F)c1)c1ccc2c(c1)N(C)CC(C)(COc1ccc(C#N)cc1)O2 (stereo unspecified) | Toxic | Toxic | Toxic | Toxic | – | > 100 µM | > 100 µM | > 100 µM | > 100 µM | inhibition [9]: Dose-dependent effect

Row | SMILES | Activity [1] | Activity [2] | Activity [3] | Activity [4] | inhibition [13] | IC50 [14] | IC50 [15] | IC50 [16] | IC50 [17] | other results
17 | CN1CC(C)(COc2ccc(C(=N)N)cc2)Oc2cc(N(CC(=O)O)Cc3cccc(F)c3)ccc21 (stereo unspecified) | – | – | – | – | inactive | – | – | – | – | –
18 | CN1CC(C)(COc2ccc(C(=N)N)cc2)Oc2cc(N(Cc3cccc(F)c3)C(=O)C(=O)O)ccc21 (stereo unspecified) | – | – | – | – | inactive | – | – | – | – | –
19 | CN1CC(C)(COc2ccc(C(=N)N)cc2)Oc2cc(N(Cc3ccc(F)cc3)C(=O)C(=O)O)ccc21 (stereo unspecified) | – | – | – | – | inactive | – | – | – | – | –
20 | CN1CC(C)(COc2ccc(C(=N)N)cc2)Oc2cc(N(CC(=O)O)Cc3ccc(F)cc3)ccc21 (stereo unspecified) | – | – | – | – | inactive | – | – | – | – | –
21 | N=C(N)c1ccc(OCC2COc3ccc(N(Cc4ccccc4)C(=O)C(=O)O)cc3O2)cc1 (stereo unspecified) | – | – | – | – | inactive | – | > 100 µM | > 100 µM | – | –
22 | CN1CC(C)(CO)Oc2cc(N(Cc3cc(F)cc(F)c3)C(=O)C(=O)O)ccc21 (stereo unspecified) | – | – | – | – | – | – | > 100 µM | > 100 µM | – | –
23 | CN1CC(C)(COc2ccc(C(=N)N)cc2)Oc2ccc(N(CC(=O)O)Cc3ccc(F)cc3)cc21 (stereo unspecified) | – | – | – | – | inactive | – | – | – | – | –
24 | CN1CC(C)(COc2ccc(C(=N)N)cc2)Oc2ccc(N(CC(=O)O)Cc3cccc(F)c3)cc21 (stereo unspecified) | – | – | – | – | inactive | – | – | – | – | –
25 | CN1CC(C)(COc2ccc(C(=N)N)cc2)Oc2ccc(N(CC(=O)O)Cc3cc(F)cc(F)c3)cc21 (stereo unspecified) | – | – | – | – | inactive | – | – | – | – | –
26 | N=C(N)c1ccc(OCC2COc3cc(N(Cc4ccccc4)C(=O)C(=O)O)ccc3O2)cc1 (stereo unspecified) | – | – | – | – | inactive | – | > 100 µM | > 100 µM | – | –
27 | CN1CC(C)(COc2ccc(C(=N)N)cc2)Oc2ccc(N(Cc3cccc(F)c3)C(=O)C(=O)O)cc21 (stereo unspecified) | – | – | – | – | inactive | – | – | – | – | –
28 | CN1CC(C)(COc2ccc(C(=N)N)cc2)Oc2cc(N(CC(=O)O)Cc3cc(F)cc(F)c3)ccc21 (stereo unspecified) | – | – | – | – | inactive | – | – | – | – | –
29 | CN1CC(C)(COc2ccc(C(=N)N)cc2)Oc2ccc(N(Cc3cc(F)cc(F)c3)C(=O)C(=O)O)cc21 (stereo unspecified) | – | – | – | – | inactive | – | – | – | – | –
30 | CCOC(=O)C(=O)N(Cc1ccc(F)cc1)c1ccc2c(c1)N(C)CC(C)(COc1ccc(C(=N)N)cc1)O2 (stereo unspecified) | Toxic | Toxic | Toxic | Toxic | Active | 8.4 µM | 14 µM | 6.6 µM | 5.5 µM | Activity [5]: Non-toxic; Activity [6]: Non-toxic; Activity [7]: Non-toxic; Activity [8]: Non-toxic; inhibition [9]: Dose-dependent effect; inhibition [10]: Active; inhibition at 10 µM [11]: 50%; inhibition [12]: Dose-dependent effect
31 | Cc1cc(C)c(/C=C2\C(=O)Nc3ccccc32)[nH]1 | – | – | – | – | – | – | – | – | – | inhibition [9]: Dose-dependent effect
32 | CN1CC(C)(COc2ccc(C(=N)N)cc2)Oc2cc(N(Cc3cc(F)cc(F)c3)C(=O)C(=O)O)ccc21 (stereo unspecified) | – | – | – | – | inactive | – | – | – | – | –
